These results are taken from ChEMBL document CHEMBL1122082, “Alkaline phosphatase inhibition by a series of pyrido[2,1-b]quinazolines: A possible relationship with cromolyn-like antiallergy activity” (J Med Chem, 1982).

Active and inactive are the calls of the source. No cut-off for these calls is given here.

The first assay has as its system Rattus norvegicus. Description: Percent inhibition of rat passive cutaneous anaphylaxis model after intravenous administration of the 0.5 mg/kg; IA is Inactive. It counts as functional, organism-based. The arrangement: dose 0.5 mg/kg. As to conditions: at 0.5 mg/kg. An outline of the steps:
(§1)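 Antiserum dilutions were injected intradermally on the back. 48 h later rats got an i.v. challenge of 1 mg ovalbumin with 0.25% Evans blue in 1 mL saline, with compound dissolved in it, using slight-excess NaHCO3 if needed.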
With `O=C(O)C1=CN2CC3=C(CCCC3)N=C2C=C1`, the inhibition result is “inactive”.

`O=C(O)c1ccc2nccc(=O)n2c1`: the inhibition result is “inactive”.

Regarding `O=C(O)c1cccn2c(=O)c3ccccc3nc12`, the inhibition entry is “inactive”.

In the case of `O=C(O)c1cccn2c(=O)c3cc4ccccc4cc3nc12`, the inhibition result is “inactive”.

In the next assay the test system is Rattus norvegicus. Description: Percent inhibition of rat passive cutaneous anaphylaxis model after intravenous administration of the 0.5 mg/kg. It counts as functional.
Details: not given
An outline of the steps:
as §1
As usually defined, the inhibition in vivo is the relative decrease from the control value, in per cent. A low value points to a response near the control. `COc1cc2nc3ccc(-c4nn[nH]n4)cn3c(=O)c2cc1OC`: testing at 0.5 mg/kg gave an inhibition in vivo of 100%.

`O=c1c2ccccc2nc2ccc(-c3nn[nH]n3)cn12`: the inhibition in vivo at 0.5 mg/kg was 68%.

In turn, `O=c1c2cc3ccccc3cc2nc2ccc(-c3nn[nH]n3)cn12` came in with an inhibition in vivo at 0.5 mg/kg of 100%.

Compound `O=C(O)c1ccn2c(=O)c3ccccc3nc2c1` came in with an inhibition in vivo at 0.5 mg/kg of 26%.

With `Cc1ccc2nc3ccc(-c4nn[nH]n4)cn3c(=O)c2c1`, the inhibition in vivo at 0.5 mg/kg is 100%.

The next assay is filed under the species Rattus norvegicus. Description: Dose required for 50% inhibition of rat passive cutaneous anaphylaxis model.
Details: not given
It counts as functional. An outline of the steps: as §1
As a reminder, the ED50 is the dose that gives a 50% effect, or the effect in half of the subjects. `COc1ccc2nc3ccc(-c4nn[nH]n4)cn3c(=O)c2c1` yielded an ED50 of 0.03 mg/kg.

For the compound `COc1ccc2c(=O)n3cc(-c4nn[nH]n4)ccc3nc2c1`, the ED50 is 0.5 mg/kg.

Take `O=C(O)c1ccc2nc3ccccc3c(=O)n2c1`: it took a dose of 0.5 mg/kg to reach the 50% effect level (ED50).

As for `O=C(O)c1ccc2nc3cc4ccccc4cc3c(=O)n2c1`, the ED50 was 0.1 mg/kg.

Compound `COc1ccc2nc3ccc(C(=O)O)cn3c(=O)c2c1` showed an ED50 of 0.05 mg/kg.

As for `COc1cc2nc3ccc(C(=O)O)cn3c(=O)c2cc1OC`, it took a dose of 0.05 mg/kg to reach the 50% effect level (ED50).

The compound `Cc1ccc2nc3ccc(C(=O)O)cn3c(=O)c2c1` gave an ED50 of 0.05 mg/kg.

The compound `O=C(O)c1ccc2nc3ccc(O)cc3c(=O)n2c1` displayed an ED50 of 0.05 mg/kg.
